In ChEMBL document CHEMBL3351692, “Discovery and optimization of 1,3,5-trisubstituted pyrazolines as potent and highly selective allosteric inhibitors of protein kinase C-ζ” (J Med Chem, 2014):

Experiments:
[1] = molecular target: T1, Protein kinase C iota type (Homo sapiens) (UniProt P41743); assay: Inhibition of PKCiota (unknown origin) at 20 uM
T1 sequence (whole entry): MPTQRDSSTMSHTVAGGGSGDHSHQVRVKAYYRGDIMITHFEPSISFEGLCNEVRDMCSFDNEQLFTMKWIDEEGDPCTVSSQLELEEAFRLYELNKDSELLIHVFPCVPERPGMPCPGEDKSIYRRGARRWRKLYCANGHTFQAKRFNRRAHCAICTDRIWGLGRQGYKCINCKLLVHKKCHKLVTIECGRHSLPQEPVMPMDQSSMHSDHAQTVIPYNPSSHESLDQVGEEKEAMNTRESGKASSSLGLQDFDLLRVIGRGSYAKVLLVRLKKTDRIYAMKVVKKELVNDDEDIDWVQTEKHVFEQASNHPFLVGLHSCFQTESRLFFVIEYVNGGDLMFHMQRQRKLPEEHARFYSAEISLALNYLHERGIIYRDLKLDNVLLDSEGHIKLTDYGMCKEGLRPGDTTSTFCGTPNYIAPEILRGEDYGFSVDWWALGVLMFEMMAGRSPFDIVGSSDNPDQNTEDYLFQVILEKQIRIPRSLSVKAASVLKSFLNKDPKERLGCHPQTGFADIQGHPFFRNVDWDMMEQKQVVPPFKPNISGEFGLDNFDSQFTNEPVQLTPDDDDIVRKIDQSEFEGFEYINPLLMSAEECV
Method in brief: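 Cell-free radiometric kinase assay with purified recombinant PKCι under conditions similar to the PKCζ assay. Reaction mixtures preincubated 4 min at 37 °C, then phosphorylation started with γ32P-ATP/Mg2+. Mean of at least two experiments.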

[2] = molecular target: T2, Protein kinase C zeta type (Homo sapiens, UniProt Q05513); assay: Inhibition of human PKCzeta assessed as phosphorylation reaction after 4 mins incubation by cell-free assay
T2 sequence (Q05513 whole entry): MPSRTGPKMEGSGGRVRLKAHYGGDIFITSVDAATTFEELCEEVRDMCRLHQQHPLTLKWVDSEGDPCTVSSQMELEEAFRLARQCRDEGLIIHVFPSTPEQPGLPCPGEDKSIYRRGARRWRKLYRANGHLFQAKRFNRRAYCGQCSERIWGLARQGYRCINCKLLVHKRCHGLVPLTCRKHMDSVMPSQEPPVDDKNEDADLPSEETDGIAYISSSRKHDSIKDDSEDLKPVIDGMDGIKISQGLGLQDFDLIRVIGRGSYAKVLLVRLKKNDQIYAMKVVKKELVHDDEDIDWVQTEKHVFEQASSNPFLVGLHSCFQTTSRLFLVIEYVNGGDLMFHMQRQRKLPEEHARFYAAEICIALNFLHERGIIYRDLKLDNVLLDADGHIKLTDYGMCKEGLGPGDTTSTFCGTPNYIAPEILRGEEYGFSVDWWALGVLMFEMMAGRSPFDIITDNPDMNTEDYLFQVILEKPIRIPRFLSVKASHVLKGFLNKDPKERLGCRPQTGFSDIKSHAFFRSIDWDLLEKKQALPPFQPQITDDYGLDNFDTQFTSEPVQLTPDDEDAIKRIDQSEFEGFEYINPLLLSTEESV

RAW264.7 = assay: Cytotoxicity against mouse RAW264.7 cells assessed as living cells at 7.5 uM by MTT assay; assay type: cell-based; conditions: raw264.7, 7.5 µM
Method in brief: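 RAW 264.7 macrophages: MTT viability assay run in parallel with each nitrite (Griess) experiment, same cell line and same compound treatment conditions.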

[3] = molecular target: T2, Protein kinase C zeta type; assay: Inhibition of PKCzeta in human U937 cells assessed as inhibition of TNFalpha-induced NF-kappaB activation by reporter gene assay; assay type: cell-based, U-937

Row | inhibition [1] [%] | IC50 [2] [nM] | IC50 [3] [nM] | Compound | Activity (RAW264.7)
1 | 31.6 | 3500 |  | Oc1ccc(C2CC(c3ccccc3)=NN2c2ccc(Cl)cc2)cc1 (centres undefined) | Non-toxic
2 | 31.6 | 900 | 1900 | CC(C)(C)C1=NN(c2ccc(F)c(Cl)c2)C(c2ccc(O)cc2)C1 (centres undefined) | Non-toxic
3 |  |  |  | CC(C)(C)C1=NN(c2ccc(F)cc2F)C(c2ccc(O)cc2)C1 (centres undefined) | Non-toxic
4 |  | 11400 |  | CC(C)(C)C1=NN(c2ccc(Br)cc2)C(c2ccc(O)cc2)C1 (centres undefined) | Non-toxic
5 |  |  |  | CC(C)(C)C1=NN(c2ccc(O)cc2)C(c2ccc(O)cc2)C1 (centres undefined) | Non-toxic
6 |  | 9400 |  | CC(C)(C)C1=NN(c2ccc(F)cc2)C(c2ccc(O)cc2)C1 (centres undefined) | Non-toxic
7 |  |  |  | Cc1ccc(N2N=C(C(C)(C)C)CC2c2ccc(O)cc2)c(C)c1 (centres undefined) | Non-toxic
8 |  |  |  | Oc1ccc(C2CC(c3cccs3)=NN2c2ccc(Cl)cc2)cc1 (centres undefined) | Non-toxic
9 | 23.1 |  |  | CC1C(c2ccccc2O)=NN(c2cccc(Cl)c2)C1c1ccc(O)c(F)c1 (centres undefined) | Non-toxic
10 | 23.7 |  |  | CC(C)(C)C1=NN(c2ccc(F)c(F)c2)C(c2ccc(O)cc2)C1 (centres undefined) | Non-toxic
11 | 44.1 | < 100 |  | Oc1ccc(C2CC(c3ccccc3O)=NN2c2ccc(Cl)cc2)cc1O (centres undefined) | Non-toxic
12 | 45.5 | 2100 |  | Oc1ccc(C2CC(c3ccccc3)=NN2c2cccc(Cl)c2)cc1 (centres undefined) | Non-toxic
13 | 38.7 | 5400 |  | Nc1ccc(C2=NN(c3ccc(Cl)cc3)C(c3ccc(O)cc3)C2)cc1 (centres undefined) | Non-toxic
14 | 17 | 2700 | 2700 | CC(C)(C)C1=NN(c2cccc(C(F)(F)F)c2)C(c2ccc(O)cc2)C1 (centres undefined) | Non-toxic
15 |  | 8800 |  | CC(C)(C)C1=NN(c2ccc(C(F)(F)F)cc2)C(c2ccc(O)cc2)C1 (centres undefined) | Non-toxic
16 | 25.2 | 2900 |  | Oc1ccc(C2CC(c3ccccc3O)=NN2c2cccc(Cl)c2)cc1F (centres undefined) | Non-toxic
17 | 24.1 | 6200 |  | Oc1ccc(C2CC(c3ccccn3)=NN2c2cccc(Cl)c2)cc1 (centres undefined) | Non-toxic

Row | inhibition [1] [%] | IC50 [2] [nM] | IC50 [3] [nM] | Compound | Activity (RAW264.7)
18 |  |  |  | CC(C)(C)C1=NN(c2c(Cl)cccc2Cl)C(c2ccc(O)cc2)C1 (centres undefined) | Non-toxic
19 | 19.3 | 2200 |  | CC(C)(C)C1=NN(c2cccc(F)c2)C(c2ccc(O)cc2)C1 (centres undefined) | Non-toxic
20 | 20.3 |  |  | Oc1ccc(C2CC(c3ccc[nH]3)=NN2c2cccc(Cl)c2)cc1 (centres undefined) | Non-toxic
21 |  |  |  | Cc1ccc(N2N=C(C(C)(C)C)CC2c2ccc(O)cc2)cc1 (centres undefined) | Non-toxic
22 |  |  |  | CC(C)(C)C1=NN(c2ccc(Cl)cc2Cl)C(c2ccc(O)cc2)C1 (centres undefined) | Non-toxic
23 |  |  |  | CC(C)(C)C1=NN(c2ccccc2F)C(c2ccc(O)cc2)C1 (centres undefined) | Non-toxic
24 |  |  |  | COc1ccccc1C1=NN(c2ccc(Cl)cc2)C(c2ccc(O)cc2)C1 (centres undefined) | Non-toxic
25 |  |  |  | CC(C)(C)C1=NN(c2ccc(O)cc2)C(c2ccc(Cl)cc2)C1 (centres undefined) | Non-toxic
26 |  |  |  | CCOc1ccccc1C1=NN(c2ccc(Cl)cc2)C(c2ccc(O)cc2)C1 (centres undefined) | Non-toxic
27 | 43.5 | 5200 |  | CC(C)(C)C1=NN(c2cccc(Cl)c2)C(c2ccc(O)cc2)C1 (centres undefined) | Non-toxic
28 | 13.9 |  |  | Cc1cccc(N2N=C(C(C)(C)C)CC2c2ccc(O)cc2)c1 (centres undefined) | Non-toxic
29 |  |  |  | CC(C)(C)C1=NN(c2ccc(C(=O)O)cc2)C(c2ccc(O)cc2)C1 (centres undefined) | Non-toxic
30 |  |  |  | CC(C)(C)C1=NN(c2ccc(Cl)cc2)C(c2ccc(C#N)cc2)C1 (centres undefined) | Non-toxic
31 |  | < 100 | 1100 | Oc1ccc(C2=NN(c3cccc(Cl)c3)C(c3ccc(O)c(F)c3)C2)c(O)c1 (centres undefined) | Non-toxic
32 |  |  |  | Oc1ccc(C2CC(c3ccccc3Cl)=NN2c2ccc(Cl)cc2)cc1 (centres undefined) | Non-toxic
33 |  |  |  | CC(C)c1ccc(N2N=C(C(C)(C)C)CC2c2ccc(O)cc2)cc1 (centres undefined) | Non-toxic
